Screening data (PubChem BioAssay)
SENP8 block-1 – human SENP8 protease inhibitors, primary screen, biochemical, fluorescence, Nedd8 protein substrate, uHTS | Sentrin-specific protease 8 (Homo sapiens), Q96LD8 | recombinant SENP8 | inhibition, % at 20 µM | 0.64% of 360,000 active; in the data active means inhibition mostly above about 40%, no sharp cut-off; inactive means mostly below about 27%
SENP6 inh – SENP6 protease inhibitors, primary screen, biochemical, luminescence, uHTS. Sentrin-specific protease 6 (Homo sapiens), Q9GZR1. Recombinant SENP6 catalytic domain, aminoluciferin luminescence. inhibition, % at 10 µM. 1.8% of 330,000 active. AID 2599, 2010;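 active means inhibition above about 50% at the single tested dose, limit read from the data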
Target sequence (Q9GZR1 628-1112 limits assumed): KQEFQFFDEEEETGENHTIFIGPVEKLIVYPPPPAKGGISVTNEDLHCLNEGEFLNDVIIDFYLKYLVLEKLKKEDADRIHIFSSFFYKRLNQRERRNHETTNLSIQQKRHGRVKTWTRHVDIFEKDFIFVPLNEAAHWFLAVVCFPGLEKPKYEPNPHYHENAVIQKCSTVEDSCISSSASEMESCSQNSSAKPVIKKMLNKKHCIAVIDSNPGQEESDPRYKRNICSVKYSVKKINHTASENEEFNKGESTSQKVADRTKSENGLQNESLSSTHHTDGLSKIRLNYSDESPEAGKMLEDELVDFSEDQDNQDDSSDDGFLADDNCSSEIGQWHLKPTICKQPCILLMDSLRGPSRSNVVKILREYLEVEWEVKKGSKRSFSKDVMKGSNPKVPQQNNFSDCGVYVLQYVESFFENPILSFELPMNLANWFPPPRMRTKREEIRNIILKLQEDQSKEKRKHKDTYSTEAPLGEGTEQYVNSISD
SENP8 block-2 – SENP8 protease inhibitors, primary screen, biochemical, luminescence. purified SENP8, Z-RLRGG-aminoluciferin cleavage. inhibition, % at 10 µM. 1.2% of 330,000 active. AID 2540, 2010; in the data active means inhibition above about 50%
UBC13 inh – UBC13 polyubiquitin chain formation inhibitors, primary screen, biochemical, TR-FRET, uHTS | inhibition, % at 20 µM | Ubiquitin-conjugating enzyme E2 N (Homo sapiens), P61088 | 0.47% of 330,000 active | AID 485273, 2010; in the data active means inhibition above about 45%, passing the limit was not always enough; inconclusive means no clear call, values can overlap the other calls
Apaf1 inhib – inhibitors of human Apaf-1 apoptosome, primary screen, biochemical, DEVD-Rh110 fluorescence, uHTS; Apoptotic protease-activating factor 1 (Homo sapiens), O14727; 0.71% of 330,000 active; inhibition, % at 20 µM; reconstituted apoptosome caspase-3 activity; AID 489030, 2010; active means inhibition of at least 40% at 20 µM
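Material: biochemical Apaf-1 apoptosome reconstitution. Medium: Hepes buffer, pH 7.5. Also added: cytochrome c activation, bis-DEVD rhodamine 110 substrate. Timing: 30 min compound preincubation, 50 min activation, room temperature. Measured by: rhodamine 110 fluorescence at Ex 480/Em 540 nm.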
SENP7 inh – SENP7 protease inhibitors, primary screen, biochemical, luminescence, uHTS. recombinant SENP7, Z-RLRGG-aminoluciferin luminescence, 40 min. 1.5% of 330,000 active. inhibition, % at 5 µM;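 active means inhibition above about 50% at the single test dose, limit read from the data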
SENP8 confirm – SENP8 protease inhibitors, retest, confirmation, biochemical, luminescence, single concentration; Recombinant SENP8, Z-RLRGG-aminoluciferin luminescence, 60 min; inhibition, % at 12.5 µM; shares compounds with SENP7 inh; AID 488912, 2010; 40% of 6,200 active;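 active means mean inhibition across replicates above about 50%, limit read from the data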
SENP6 conf – SENP6 protease inhibitors, confirmation, biochemical, luminescence, single concentration; shares compounds with SENP7 inh; recombinant SENP6, Z-RLRGG-aminoluciferin luminescence; inhibition, % at 12.5 µM; 58% of 6,200 active; AID 488915, 2010
SENP7 confirm – SENP7 protease inhibitors, retest, confirmation, biochemical, luminescence, single concentration; shares compounds with SENP7 inh; recombinant SENP7, Z-RLRGG-aminoluciferin luminescence, 40 min; inhibition, % at 12.5 µM; 69% of 6,200 active
Casp3 select – caspase-3 protease inhibitors, confirmation, selectivity assay for SENP inhibitor project, biochemical, single concentration; shares compounds with SENP7 inh; purified caspase-3, Z-DEVD-aminoluciferin luminescence, 60 min; inhibition, % at 12.5 µM; 60% of 6,200 active; AID 488918, 2010;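 active means mean inhibition above about 50%, limit read from the data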
Target sequence (P42574 28-227 limits assumed): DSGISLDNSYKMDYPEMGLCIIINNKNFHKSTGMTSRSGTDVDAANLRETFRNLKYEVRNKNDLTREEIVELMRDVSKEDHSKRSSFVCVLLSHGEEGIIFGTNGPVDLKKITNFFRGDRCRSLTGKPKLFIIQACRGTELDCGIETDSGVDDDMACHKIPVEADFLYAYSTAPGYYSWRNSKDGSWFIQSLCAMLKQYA
SENP luc ctr – counter-screen for SENP inhibitors: luminescence interference. shares compounds with SENP7 inh. Pre-incubated SENP8/Z-RLRGG-aminoluciferin, luciferase luminescence interference. inhibition, % at 12.5 µM. 39% of 6,200 active. AID 488919;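 active means mean inhibition above about 50% when retested at one dose, limit read from the data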
Large screens that a line does not name were inactive (follow-up assays come after a bar, where shown). Hits are enriched below; roughly 3.1% of the tested compounds scored in any of these assays.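 How the source made its calls, unless noted: active means mean inhibition above about 50% in the one-dose retest (limit read from the data); inactive means the rest.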

N#Cc1c(N)n(CCCN2CCOCC2)c2nc3ccccc3nc12	none
COc1ccc2c(C#N)c3ccccn3c2c1	SENP6 inh 50 | SENP8 confirm inactive | SENP6 conf 52 | SENP7 confirm inactive | Casp3 select inactive | SENP luc ctr inactive
CCc1nc2ccc(C(=O)N3CCN(c4ccccc4)CC3)cn2c1N(C)CCC(C)C	none (no result: SENP6 inh, SENP8 block-2, UBC13 inh, Apaf1 inhib, SENP7 inh)
Cc1cc(NC(=O)c2cccs2)ncc1NC(=O)c1cccc(F)c1	none
O=C(Nc1ccc2c(c1)OCO2)c1cc(Cl)ccn1	SENP6 inh 84, SENP8 block-2 77, SENP7 inh 81 | SENP8 confirm 81 | SENP6 conf 80 | SENP7 confirm 96 | Casp3 select 88 | SENP luc ctr inactive
CN(C)c1ccc(-c2ccnc3c2CC(C)(C(=O)Nc2ccc(Cl)c(C(F)(F)F)c2)O3)cc1 (stereo not drawn)	none (no result: SENP6 inh, SENP8 block-2, UBC13 inh, Apaf1 inhib, SENP7 inh)
Fc1ccc(-c2nnc(-c3ccc(F)cc3)o2)cc1	SENP6 inh 52, SENP7 inh 60 | SENP8 confirm inactive | SENP6 conf inactive | SENP7 confirm inactive | Casp3 select inactive | SENP luc ctr inactive
Cc1ccc2c(c1)-c1nc3ccccc3cc1C2=NC1CCCCC1	none (no result: SENP6 inh, SENP8 block-2, UBC13 inh, Apaf1 inhib, SENP7 inh)
Cc1cc(Sc2nnc(N)s2)c2ccccc2n1	none
NNc1nc2c(-c3ccc(F)cc3)nnn2c2ccccc12	SENP6 inh 97, SENP8 block-2 92, SENP7 inh 92 | SENP8 confirm inactive | SENP6 conf 81 | SENP7 confirm 71 | Casp3 select 78 | SENP luc ctr inactive
Cc1ccc(Nc2nnc(SCC(=O)NCCN3C(=O)CSC3=O)s2)cc1C	SENP7 inh 53 | SENP8 confirm 51 | SENP6 conf inactive | SENP7 confirm 78 | Casp3 select 64 | SENP luc ctr 55
O=S(=O)(O)c1ccc(N=NNc2ccc(Br)cc2)cc1	SENP6 inh 89.5, SENP8 block-2 89.9, SENP7 inh 89.9 | SENP8 confirm 90.9 | SENP6 conf 91.1 | SENP7 confirm 98.8 | Casp3 select 85.2 | SENP luc ctr 93.0
Cc1c(C(=O)/C=C/c2cccs2)oc2ccc(F)cc12	SENP6 inh 52 | SENP8 confirm inactive | SENP6 conf inactive | SENP7 confirm inactive | Casp3 select inactive | SENP luc ctr inactive
Nc1nc(N)c2c(ccc3c2ccn3Cc2cccc([N+](=O)[O-])c2)n1	none (no result: SENP6 inh, SENP8 block-2, UBC13 inh, Apaf1 inhib, SENP7 inh)
Cc1ccc(C(=O)Nc2nc(C)c(C(=O)Nc3ccc4c(c3)CCC4)s2)cc1	SENP6 inh 66 | SENP8 confirm inactive | SENP6 conf inactive | SENP7 confirm 65 | Casp3 select inactive | SENP luc ctr inactive
CCCCc1ccc(S(=O)(=O)NC(=O)C2(C)CCN2C(=O)Cc2ccccc2)cc1 (stereo not drawn)	none (no result: SENP6 inh, SENP8 block-2, UBC13 inh, Apaf1 inhib, SENP7 inh)
Cc1cc(/C=c2/sc3nc4ccccc4n3c2=O)c(C)n1-c1ccccn1	SENP6 inh 79.3, SENP8 block-2 90.8 | SENP8 confirm inactive | SENP6 conf 54.2 | SENP7 confirm inactive | Casp3 select 64.4 | SENP luc ctr inactive
O=C(Nc1cccc2cccnc12)c1ccc2sc([C@@H]3O[C@H](CO)[C@H](O)[C@H](O)[C@H]3O)nc2c1	none (no result: SENP6 inh, SENP8 block-2, UBC13 inh, Apaf1 inhib, SENP7 inh)
CC1=CC(C)(C)N(C(=O)CN2C(=O)c3ccccc3C2=O)c2ccc(C)cc21	none
CCOC(=O)c1ccc(NC(=O)/C=C/c2cccs2)cc1	SENP6 inh 81, SENP8 block-2 62, SENP7 inh 79 | SENP8 confirm 53 | SENP6 conf 53 | SENP7 confirm 84 | Casp3 select inactive | SENP luc ctr inactive
N#Cc1ccccc1COC(=O)c1ccc2c(c1)OCCO2	SENP6 inh 61 | SENP8 confirm 59 | SENP6 conf 52 | SENP7 confirm 78 | Casp3 select inactive | SENP luc ctr inactive
Cc1cc(C)nc(SCc2ccc(Br)cc2)n1	SENP7 inh 60 | SENP8 confirm inactive | SENP6 conf inactive | SENP7 confirm inactive | Casp3 select inactive | SENP luc ctr inactive
CCCc1[nH]n(-c2ccc([N+](=O)[O-])cc2)c(=O)c1C=NCCCn1ccnc1	none
C/C(=N\NC(=O)c1cc2c(s1)CCC(C)C2)c1ccc[nH]1 (stereo not drawn)	SENP7 inh 70 | SENP8 confirm inactive | SENP6 conf inactive | SENP7 confirm 81 | Casp3 select 59 | SENP luc ctr inactive
CCCCc1nc2cc(C(=O)NC3CCOC(C)(C)C3)ccc2o1 (stereo not drawn)	SENP7 inh 79.6 | SENP8 confirm inactive | SENP6 conf inactive | SENP7 confirm inactive | Casp3 select inactive | SENP luc ctr inactive
CCOC(=O)N1CCN(C(=O)Nc2cccc3ccccc23)CC1	SENP6 inh 51.9 | SENP8 confirm inactive | SENP6 conf inactive | SENP7 confirm inactive | Casp3 select inactive | SENP luc ctr inactive
O=C(N/N=C/C1=C(N2CCOCC2)C(=C\c2ccccc2)/CC1)Nc1ccccc1	none
CC(=O)N1CC=C2C(C#N)=C(N)C(C#N)(C#N)[C@H](c3ccoc3)[C@H]2C1	none
CCc1nnc(NC(=O)c2ccc(-c3ccccc3Cl)o2)s1	SENP7 inh 68.1 | SENP8 confirm inactive | SENP6 conf inactive | SENP7 confirm inactive | Casp3 select inactive | SENP luc ctr inactive
O=C1/C(=C\c2ccncc2)CCc2ccccc21	SENP6 inh 57, SENP7 inh 60 | SENP8 confirm 76 | SENP6 conf inactive | SENP7 confirm inactive | Casp3 select inactive | SENP luc ctr 91
COc1cc(OC)cc(C(=O)NC(=S)N2CCCCCC2)c1	none
COc1ncnc2c1ncn2CCCNCc1ccc2c(c1)OCO2	none (no result: SENP6 inh, SENP8 block-2, UBC13 inh, Apaf1 inhib, SENP7 inh)
